Converted amounts (≈) assume the structure as drawn.

This note sets out measurements from ChEMBL document CHEMBL1144169, “Synthesis and cytotoxic activity of heterocyclic ring-substituted betulinic acid derivatives” (Bioorg Med Chem Lett, 2008).

One assay relates to SW-620. Nature of the assay: Cytotoxicity against human SW620 cells after 72 hrs by MTT assay. It is filed as functional, cell-based. As to conditions: SW-620, 72 h. An outline of the steps: (§1)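 Cells harvested from 70–80% confluent cultures by trypsin/EDTA and seeded at 5000 cells/well in DMEM for 24 h. Compounds were dissolved in DMSO and diluted in medium to 0.5–20, with final DMSO below 1%. After 72 h at CO2, MTT was added for 3 h at 37 °C. Medium was replaced with DMSO and OD read at 540 nm. IC50 ± SD, three independent experiments.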
What is called IC50 is the concentration needed to halve the response being measured. Low readings indicate inhibition by little substance, high ones a need for much substance. For `C=C(C)[C@@H]1CC[C@]2(C(=O)O)CC[C@]3(C)[C@H](CC[C@@H]4[C@@]5(C)Cc6c([nH]c7c(F)cccc67)C(C)(C)[C@@H]5CC[C@]43C)[C@@H]12`, the IC50 was > 20 µg/mL.
`CC(C)[C@@H]1CC[C@]2(C(=O)O)CC[C@]3(C)[C@H](CC[C@@H]4[C@@]5(C)Cc6c([nH]c7ccc(Cl)cc67)C(C)(C)[C@@H]5CC[C@]43C)[C@@H]12` yielded an IC50 of 5.9 µg/mL (≈ 10.5 µM).
On the same count and under the same terms, the same measure for `C=C(C)[C@@H]1CC[C@]2(C(=O)NCC(=O)O)CC[C@]3(C)[C@H](CC[C@@H]4[C@@]5(C)Cc6c([nH]c7ccccc67)C(C)(C)[C@@H]5CC[C@]43C)[C@@H]12`: 8.7 µg/mL (≈ 14.9 µM).

Another assay has as its system K562. The assay is described as follows: Cytotoxicity against human K-562 cells after 72 hrs by MTT assay. It is filed as functional, cell-based. The settings on record: K562, 72 h. For orientation: Tetrazolium assays rely on reduction of a dye to a coloured formazan, in cell work by metabolically active cells.
As for `C=C(C)[C@@H]1CC[C@]2(C(=O)O)CC[C@]3(C)[C@H](CC[C@@H]4[C@@]5(C)Cc6c([nH]c7c(F)cccc67)C(C)(C)[C@@H]5CC[C@]43C)[C@@H]12`, the midpoint of inhibition, the IC50, lay at 8.7 µg/mL (≈ 15.9 µM).
On the same count and under the same terms, next, `CC(C)[C@@H]1CC[C@]2(C(=O)O)CC[C@]3(C)[C@H](CC[C@@H]4[C@@]5(C)Cc6c([nH]c7ccc(Cl)cc67)C(C)(C)[C@@H]5CC[C@]43C)[C@@H]12`: > 20 µg/mL.
As to `C=C(C)[C@@H]1CC[C@]2(C(=O)NCC(=O)O)CC[C@]3(C)[C@H](CC[C@@H]4[C@@]5(C)Cc6c([nH]c7ccccc67)C(C)(C)[C@@H]5CC[C@]43C)[C@@H]12`, the IC50 came to 11.9 µg/mL (≈ 20.4 µM).

The test system of another assay is PA-1. The assay is described as follows: Cytotoxicity against human PA-1 cells after 72 hrs by MTT assay. Format: functional, cell-based. As to conditions: PA-1, 72 h. An outline of the steps: as §1
Compound `CC(C)[C@@H]1CC[C@]2(C(=O)O)CC[C@]3(C)[C@H](CC[C@@H]4[C@@]5(C)Cc6c([nH]c7ccc(Cl)cc67)C(C)(C)[C@@H]5CC[C@]43C)[C@@H]12` came in with an IC50 of 6.6 µg/mL (≈ 11.7 µM).
On the same count and under the same terms, next, `C=C(C)[C@@H]1CC[C@]2(C(=O)NCC(=O)O)CC[C@]3(C)[C@H](CC[C@@H]4[C@@]5(C)Cc6c([nH]c7ccccc67)C(C)(C)[C@@H]5CC[C@]43C)[C@@H]12`: 3 µg/mL (≈ 5.13 µM).

The test system of the next assay is DU-145. The assay is described as follows: Cytotoxicity against human DU145 cells after 72 hrs by MTT assay. It is filed as functional, cell-based. As to conditions: DU-145, 72 h. The essentials:
as §1
`C=C(C)[C@@H]1CC[C@]2(C(=O)O)CC[C@]3(C)[C@H](CC[C@@H]4[C@@]5(C)Cc6c([nH]c7c(F)cccc67)C(C)(C)[C@@H]5CC[C@]43C)[C@@H]12`: the IC50 was > 20 µg/mL.
Same read-out and setting: next, `CC(C)[C@@H]1CC[C@]2(C(=O)O)CC[C@]3(C)[C@H](CC[C@@H]4[C@@]5(C)Cc6c([nH]c7ccc(Cl)cc67)C(C)(C)[C@@H]5CC[C@]43C)[C@@H]12`: 6.5 µg/mL (≈ 11.5 µM).
The same measure, in the same setting: the same measure for `C=C(C)[C@@H]1CC[C@]2(C(=O)NCC(=O)O)CC[C@]3(C)[C@H](CC[C@@H]4[C@@]5(C)Cc6c([nH]c7ccccc67)C(C)(C)[C@@H]5CC[C@]43C)[C@@H]12`: 7 µg/mL (≈ 12 µM).

A further assay has as its system A549. The assay is described as follows: Cytotoxicity against human A549 cells after 72 hrs by MTT assay. It is filed as functional, cell-based. The settings on record: A549, 72 h. An outline of the steps:
as §1
Regarding `C=C(C)[C@@H]1CC[C@]2(C(=O)O)CC[C@]3(C)[C@H](CC[C@@H]4[C@@]5(C)Cc6c([nH]c7c(F)cccc67)C(C)(C)[C@@H]5CC[C@]43C)[C@@H]12`, the midpoint of inhibition, the IC50, lay at 3 µg/mL (≈ 5.5 µM).
On the same count and under the same terms, next, `CC(C)[C@@H]1CC[C@]2(C(=O)O)CC[C@]3(C)[C@H](CC[C@@H]4[C@@]5(C)Cc6c([nH]c7ccc(Cl)cc67)C(C)(C)[C@@H]5CC[C@]43C)[C@@H]12`: 8.8 µg/mL (≈ 15.6 µM); `C=C(C)[C@@H]1CC[C@]2(C(=O)NCC(=O)O)CC[C@]3(C)[C@H](CC[C@@H]4[C@@]5(C)Cc6c([nH]c7ccccc67)C(C)(C)[C@@H]5CC[C@]43C)[C@@H]12`: 3.53 µg/mL (≈ 6.04 µM).

For a further assay, the system named is MIA PaCa-2. The assay is described as follows: Cytotoxicity against human MIA PaCa2 cells after 72 hrs by MTT assay. It is filed as functional, cell-based. As to conditions: MIA PaCa-2, 72 h. An outline of the steps:
as §1
`C=C(C)[C@@H]1CC[C@]2(C(=O)O)CC[C@]3(C)[C@H](CC[C@@H]4[C@@]5(C)Cc6c([nH]c7c(F)cccc67)C(C)(C)[C@@H]5CC[C@]43C)[C@@H]12` registered an IC50 of 3.3 µg/mL (≈ 6.05 µM).
Same read-out and setting: next, `CC(C)[C@@H]1CC[C@]2(C(=O)O)CC[C@]3(C)[C@H](CC[C@@H]4[C@@]5(C)Cc6c([nH]c7ccc(Cl)cc67)C(C)(C)[C@@H]5CC[C@]43C)[C@@H]12`: 15.2 µg/mL (≈ 26.9 µM).
Still for that read-out and setting: the same measure for `C=C(C)[C@@H]1CC[C@]2(C(=O)NCC(=O)O)CC[C@]3(C)[C@H](CC[C@@H]4[C@@]5(C)Cc6c([nH]c7ccccc67)C(C)(C)[C@@H]5CC[C@]43C)[C@@H]12`: 0.67 µg/mL (≈ 1.15 µM).

The next assay relates to HBL-100. The assay is described as follows: Cytotoxicity against human HBL100 cells after 72 hrs by MTT assay. Format: functional, cell-based. As to conditions: HBL-100, 72 h. An outline of the steps: as §1
`C=C(C)[C@@H]1CC[C@]2(C(=O)O)CC[C@]3(C)[C@H](CC[C@@H]4[C@@]5(C)Cc6c([nH]c7c(F)cccc67)C(C)(C)[C@@H]5CC[C@]43C)[C@@H]12` showed an IC50 of 3.5 µg/mL (≈ 6.41 µM).
The same measure, in the same setting: the same measure for `CC(C)[C@@H]1CC[C@]2(C(=O)O)CC[C@]3(C)[C@H](CC[C@@H]4[C@@]5(C)Cc6c([nH]c7ccc(Cl)cc67)C(C)(C)[C@@H]5CC[C@]43C)[C@@H]12`: > 20 µg/mL.
Consider `C=C(C)[C@@H]1CC[C@]2(C(=O)NCC(=O)O)CC[C@]3(C)[C@H](CC[C@@H]4[C@@]5(C)Cc6c([nH]c7ccccc67)C(C)(C)[C@@H]5CC[C@]43C)[C@@H]12`, for which the IC50 was > 20 µg/mL.

Another assay concerns NIH3T3. The assay is described as follows: Cytotoxicity against mouse NIH3T3 cells after 72 hrs by MTT assay. It is filed as cell-based. As to conditions: NIH3T3, 72 h. The essentials: as §1
In the case of `C=C(C)[C@@H]1CC[C@]2(C(=O)O)CC[C@]3(C)[C@H](CC[C@@H]4[C@@]5(C)Cc6c([nH]c7c(F)cccc67)C(C)(C)[C@@H]5CC[C@]43C)[C@@H]12`, the IC50 was found to be 2.1 µg/mL (≈ 3.85 µM).
On the same count and under the same terms, next, `CC(C)[C@@H]1CC[C@]2(C(=O)O)CC[C@]3(C)[C@H](CC[C@@H]4[C@@]5(C)Cc6c([nH]c7ccc(Cl)cc67)C(C)(C)[C@@H]5CC[C@]43C)[C@@H]12`: 19 µg/mL (≈ 33.7 µM).
`C=C(C)[C@@H]1CC[C@]2(C(=O)NCC(=O)O)CC[C@]3(C)[C@H](CC[C@@H]4[C@@]5(C)Cc6c([nH]c7ccccc67)C(C)(C)[C@@H]5CC[C@]43C)[C@@H]12` displayed an IC50 of 0.68 µg/mL (≈ 1.16 µM).
